The target of this assay is Mitogen-activated protein kinase kinase kinase 1 (Homo sapiens) (UniProt Q13233). As to the kind of experiment: Binding affinity to wild-type human partial length MAP3K1 (L1202 to W1512 residues) expressed in mammalian expression system assessed as residual binding level at 1 uM by Kinomescan method relative to control. The method, boiled down: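 Active-site-directed competition binding panel of 468 kinases (KinomeScan), compound at 1 μM. The read-out is kinase remaining bound, given as a percentage of the DMSO control. […]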
Mitogen-activated protein kinase kinase kinase 1 (Homo sapiens), sequence (Q13233 whole entry, the tested form may be a part): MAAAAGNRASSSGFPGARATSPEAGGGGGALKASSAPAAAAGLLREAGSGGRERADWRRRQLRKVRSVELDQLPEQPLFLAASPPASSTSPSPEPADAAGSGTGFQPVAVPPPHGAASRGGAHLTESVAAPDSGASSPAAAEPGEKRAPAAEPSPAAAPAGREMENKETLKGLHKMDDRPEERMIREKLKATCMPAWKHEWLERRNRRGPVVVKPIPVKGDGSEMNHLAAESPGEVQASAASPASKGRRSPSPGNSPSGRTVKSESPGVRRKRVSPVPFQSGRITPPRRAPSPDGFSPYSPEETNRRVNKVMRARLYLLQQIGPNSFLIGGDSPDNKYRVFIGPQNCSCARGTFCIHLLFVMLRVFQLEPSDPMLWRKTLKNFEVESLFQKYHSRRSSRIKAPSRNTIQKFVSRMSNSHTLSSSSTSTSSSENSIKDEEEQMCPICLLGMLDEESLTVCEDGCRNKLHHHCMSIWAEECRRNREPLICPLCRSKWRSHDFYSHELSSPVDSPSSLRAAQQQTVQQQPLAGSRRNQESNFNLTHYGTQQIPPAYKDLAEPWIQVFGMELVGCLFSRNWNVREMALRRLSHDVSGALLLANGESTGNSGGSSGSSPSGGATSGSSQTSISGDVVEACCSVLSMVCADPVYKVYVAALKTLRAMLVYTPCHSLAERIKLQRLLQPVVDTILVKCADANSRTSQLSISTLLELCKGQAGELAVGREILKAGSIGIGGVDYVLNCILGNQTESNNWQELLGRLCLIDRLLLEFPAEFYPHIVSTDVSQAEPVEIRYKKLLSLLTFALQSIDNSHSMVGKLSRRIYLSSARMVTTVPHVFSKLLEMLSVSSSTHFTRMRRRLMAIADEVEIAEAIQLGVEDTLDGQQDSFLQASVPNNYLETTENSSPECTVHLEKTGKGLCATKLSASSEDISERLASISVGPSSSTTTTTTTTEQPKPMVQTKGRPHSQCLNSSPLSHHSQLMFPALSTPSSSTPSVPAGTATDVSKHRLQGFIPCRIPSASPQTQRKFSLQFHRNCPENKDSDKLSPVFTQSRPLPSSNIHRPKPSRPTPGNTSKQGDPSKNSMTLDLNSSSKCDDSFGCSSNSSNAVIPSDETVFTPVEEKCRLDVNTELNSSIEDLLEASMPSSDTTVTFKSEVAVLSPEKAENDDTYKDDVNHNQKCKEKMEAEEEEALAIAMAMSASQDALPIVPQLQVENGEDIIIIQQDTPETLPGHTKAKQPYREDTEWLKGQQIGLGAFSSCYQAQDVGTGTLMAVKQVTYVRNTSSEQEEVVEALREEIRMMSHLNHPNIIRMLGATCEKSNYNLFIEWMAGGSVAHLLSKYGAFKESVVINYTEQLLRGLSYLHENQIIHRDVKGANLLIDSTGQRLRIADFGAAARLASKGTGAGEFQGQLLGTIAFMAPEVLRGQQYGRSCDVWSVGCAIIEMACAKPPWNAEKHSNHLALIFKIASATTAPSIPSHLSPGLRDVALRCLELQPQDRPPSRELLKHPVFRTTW

Regarding `C=CC(=O)Nc1ccccc1Nc1nc(Nc2ccc(N3CCN(C)CC3)cc2)ncc1C(=O)Nc1c(C)cccc1Cl`, the Activity worked out at 99%.

(Values after ChEMBL document CHEMBL4354843, “Structure-Based Design of a Potent and Selective Covalent Inhibitor for SRC Kinase That Targets a P-Loop Cysteine” (J Med Chem, 2020).)
